Lmaj promast: Leishmania major promastigote growth inhibition. 9% of 200,000 active. Leishmania major promastigotes, resazurin fluorescence viability. inhibition, % at 10 µM; in the data active = inhibition above about 50%;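 also: promastigotes grown with compound for 44 hours at 28 °C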
CHOP UPR activ: activators of apoptotic arm of unfolded protein response (CHOP). 0.34% of 330,000 active. CHO-CHOP luciferase reporter, UPR activation, luminescence; percent of tunicamycin response over DMSO baseline. activation, % at 10 µM. AID 449763;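 active = at 10 µM dose, activation of 40% or more, normalized to positive control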;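 also: 100% = tunicamycin at 10 µg/mL and 0% = DMSO alone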
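Test system: CHO-CHOP cells, stable luciferase reporter of PERK-eIF2a-CHOP signalling | Quantity: 500 CHO-CHOP cells per well | Buffer or medium: F12 plus 10% serum | Compound dosing: 10 µM single point, 0.5% DMSO | Schedule: 6 h compound treatment, 37 °C | Signal: Luciferase luminescence | Control set: Tunicamycin high control, DMSO low control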
UPR XBP1 act: adaptive UPR (XBP1) activation; CHO-XBP1 luciferase reporter, IRE1-XBP1 UPR activation, luminescence; percent of tunicamycin response, DMSO as zero; activation, % at 20 µM; 0.33% of 330,000 active; AID 463104;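 active = versus positive control, 20 µM dose yields 30% or more activation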;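 also: 100% = tunicamycin at 10 µg/mL and 0% = DMSO only wells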
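Signal: luciferase luminescence; Assay system: CHO-XBP1 luciferase reporter cells; Amount: one thousand reporter cells per well; Dosing: 20 µM single concentration, DMSO 1%; Benchmarks: high control tunicamycin 10 µg/mL final, low control DMSO vehicle only; Schedule: 6 h compound exposure at 37 °C, 5% CO2; Evaluation: percent activation relative to tunicamycin reference.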
T cruzi repl: T. cruzi replication inhibition | T. cruzi beta-gal in NIH3T3, luminescence, 90 h | inhibition, % (concentration not given with the values) | 1.4% of 300,000 active | AID 1885;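 active = mean inhibition across valid replicates above about 55%, limit read from the data; inconclusive = mean below that limit but half or more replicates reach it; inactive = mean below it, under half of replicates reach it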;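 also: signal also drops with host cell toxicity which is not excluded here; 0% = plate median of DMSO wells and 100% = zero luminescence signal; higher percent means less beta-gal luminescence so fewer parasites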
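Read-out: Parasite load inhibition, % | Test system: Mouse NIH/3T3 fibroblasts infected with β-gal-expressing T. cruzi Tulahuen C4 | Amount: 5,000 cells/well | Medium: DMEM, 2% fetal bovine serum | Signal: GalScreen β-gal luminescence, detergent lysis, 60 min | Timing: 3 h attach, ≥90 h co-culture | Also added: Tulahuen C4 trypomastigotes, 5000/well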
Dynein transport: blocks dynein driven cargo transport along microtubules; 3617.4 mouse cells, GR-EGFP nuclear translocation imaging; test concentration mostly 20 µM; stimulated with dexamethasone, 1 µM; hits give low values; z-score, hits read low; 0.47% of 220,000 active; AID 1381;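 active = plate z-score of nuclear minus cytoplasmic receptor signal below a set negative limit, without overly bright fluorescence or cell loss, cut at about -3.5 in these data, passing the limit was not always enough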;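 also: z-score of nuclear minus cytoplasmic ring GR-EGFP intensity difference per well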
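Buffer or medium: tet-free, stripped-serum medium; Also added: dexamethasone, 1.0 µM final; Technique: high-content fluorescence imaging after fixation; Times: 48 h induction, 1 h compound, 30 min dex at 37 °C; Read-out: per-cell GR-EGFP intensity, nucleus versus surrounding cytoplasmic ring, well-averaged.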
CHOP inhibitor: inhibitors of CHOP induction in ER stress response | CHO-K1 CHOP-promoter luciferase, tunicamycin-induced, 15-18 h | inhibition, % at 10 µM | 3.8% of 220,000 active | AID 2732;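 active = compounds that reduced the stress-induced luciferase reporter signal by more than about 70% of percent inhibition, limit read from the data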;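 also: 0% = tunicamycin plus vehicle and 100% = wells without tunicamycin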
* = called active by the depositor; i = inactive; u = inconclusive; x = no result shown. Many of the other results were omitted from the sample, so hits are more common in it than they were.

SMILES	Lmaj promast	CHOP UPR activ	UPR XBP1 act	T cruzi repl	Dynein transport	CHOP inhibitor
CCN(CC)S(=O)(=O)c1ccc(N/N=C(\C)c2ccncc2)nc1	x	5	5	3	x	x
COCCN(C(=O)c1ccc(C)o1)c1c(N)n(CC(C)C)c(=O)[nH]c1=O	x	-1	-2	x	x	x
CC/C(C)=N/Nc1cccc([N+](=O)[O-])c1	96*	0	1	14	1.6	-13
CCOC(=O)Nc1sc2c(c1C(N)=O)CCC(C)C2 (configuration not stated)	-4	-1	2	18	-0.59	12
CCOC(=O)c1cnn(-c2cc(C)nc3c(-c4ccccc4)c(C)nn23)c1N	-5	0	-1	-4	-0.35	81*
COc1ccc(-c2csc(N(CC3CCCO3)C(=O)c3cccs3)n2)cc1 (configuration not stated)	82*	-2	1	47	-0.2	5
COc1ccc(C(c2c[nH]c3ccccc23)c2c[nH]c3ccccc23)cc1O	21	2	-1	21	0.55	75*
COc1ccc(C2CC(=O)Oc3cc(C)c(Cl)c(C)c32)cc1 (configuration not stated)	x	2	-2	x	x	x
Cc1ccc2ncccc2c1NS(=O)(=O)c1ccccc1	4	5	-1	-2	-1.1	82*
COc1nc(N(C)C)nc(N(C#N)S(=O)(=O)c2ccc(C)cc2)n1	x	1	-2	-3	x	x
COc1ccccc1CNC(=O)CN1C(=O)NC2(CCCC2)C1=O	x	0	-1	x	x	x
Cc1ccc2c(c1)c1c(n2CC(O)CNC2CCCCC2)CCCC1 (configuration not stated)	101*	4	11	44	-1.9	94*
O=C(Nc1cccc(Cl)c1N1CCCCC1)c1ccc2c(c1)OCCO2	10	-2	7	29	1.9	60
CCOC(=O)c1cccc(NC(=O)CC2Oc3ccccc3NC2=O)c1 (configuration not stated)	x	2	-6	-16	x	x
CCCCCCC1/C(=N\NC(=O)c2ccccc2)CCC1C(=O)OC (configuration not stated)	x	-1	-1	-7	x	x
CC(C)(CNC(=O)CCNC(=O)c1ccc(Br)cc1)N1CCOCC1	x	0	1	-8	x	x
CC(Oc1cccc(Cl)c1)C(=O)Nc1nc(-c2ccccn2)cs1 (configuration not stated)	x	2	3	60*	x	x
CCC(C)N(C(=O)c1csnn1)C(C(=O)NCc1ccc(F)cc1)c1ccccc1F (configuration not stated)	x	0	2	2	x	x
Cc1ccc(C)c2[nH]c(=O)c(CN(CC3CCCO3)C(=S)NCc3ccco3)cc12 (configuration not stated)	x	4	-3	25	-2.3	14
CN(C)CCCNc1ncnc2c1cnn2Cc1ccccc1Cl	x	4	0	40	x	x
COCCCNC(=O)Cn1c(=O)oc2cc(S(=O)(=O)N3CC(C)CC(C)C3)ccc21 (configuration not stated)	x	0	-8	1	x	x
Cc1noc(C)c1C(=O)OCC(=O)NC(=O)NC12CC3CC(CC(C3)C1)C2	7	0	0	-9	i	81*
O=C(NC(=S)NCCO)c1sc2ccccc2c1Cl	63*	5	2	-13	0.092	-17
O=C1Nc2ccccc2C12OCC(COc1ccc(Cl)cc1)O2 (configuration not stated)	4	0	-2	-11	-1.1	80*
Cc1snc(SCC(=O)c2ccc(Cl)cc2)c1C#N	99*	4	0	15	0.29	20
SMILES	Lmaj promast	CHOP UPR activ	UPR XBP1 act	T cruzi repl	Dynein transport	CHOP inhibitor
CC1CCN(C(=O)COC(=O)Cc2ccc(Br)cc2)CC1	x	0	-3	-2	x	x
Cc1c(NC(=O)C(C)OC(=O)c2cc(Cl)ccc2O)c(=O)n(-c2ccccc2)n1C (configuration not stated)	x	-1	-3	-13	x	x
C=CCNC(=O)c1c(N)n(-c2cccc(S(N)(=O)=O)c2)c2nc3ccccc3nc12	84*	-1	1	x	-0.13	24
CN(C)CCNC(=O)c1ccc2c(c1)N(Cc1ccc(F)cc1)CCS2	100*	-2	5	-16	-1.7	9
Cc1cc(C(=O)OCC(=O)N2CCC(C)CC2)c2ccccc2n1	x	1	-4	x	x	x
CN1C(=O)NC(c2cccc([N+](=O)[O-])c2)C2=C1CCCC2=O (configuration not stated)	x	-2	3	-7	x	x
CCC1CCCCN1CCCNC(=O)c1ccc2c(c1)N(Cc1ccc(F)cc1)C(=O)c1ccccc1S2=O (configuration not stated)	x	5	-1	31	x	x
COc1cc(C(=O)NCc2nnc(SCC(=O)Nc3nc4ccccc4s3)o2)cc(OC)c1OC	71*	3	-1	-25	1	4
CC(C)c1ccccc1OCCCCCNCCO	91*	-3	2	38	-0.38	41
O=C1N/C(=C/c2ccc(N3CCCC3)cc2)C(=O)N1c1ccccc1	69*	12	0	-7	1.5	10
CCOc1ccc(NC(=O)CSc2nc(C3CC3)nc3ccccc23)cc1	2	0	1	10	-0.56	96*
COc1ccc(NS(=O)(=O)c2ccc(NC(=S)NC(=O)c3ccc(Br)cc3)cc2)nn1	85*	3	1	-2	0.65	17
CC(OC(=O)/C=C/c1ccc2ccccc2n1)C(=O)NCc1ccccc1 (configuration not stated)	x	5	-4	-10	x	x
COc1cc(C=C(c2nc3ccccc3s2)c2nc3ccccc3s2)cc(OC)c1O	95*	1	1	-4	-0.66	-20
OCCn1c(-c2ccc(F)cc2)csc1=Nc1ccccc1	2	2	2	-31	-0.52	55
Cc1ccc(SCCNC(=S)Nc2ccc(C)c(C)c2)cc1	9	-2	-3	-12	-0.58	75*
O=C(O)[C@H](Cc1ccccc1)NC(=O)N1CCN(c2cccc(C(F)(F)F)c2)CC1	x	-1	-2	0	0.21	10
CN1CC=C2C(C#N)=C(N)C(C#N)(C#N)C(CCc3ccccc3)C2C1 (configuration not stated)	-3	-2	-1	2	-3	31
O=C(C1=C(O)/C(=C/c2ccc(O)cc2)CCC1)C(F)(F)F	56*	-2	7	x	-2	8
N=c1c2c(-c3ccccc3)c(-c3ccccc3)n(Cc3ccco3)c2ncn1CCO	100*	0	2	34	0.69	-19

Screening data as filed in PubChem.
